Assay results taken from ChEMBL document CHEMBL3585335, “Isolation and Synthetic Diversification of Jadomycin 4-Amino-l-phenylalanine” (J Nat Prod, 2015).
Calls of active or inactive are those of the source.

Legend:
LOX IMVI = experiment: Cytotoxicity against human LOXIMVI cells assessed as cell growth at 1 x 10^-5 M; assay type: functional, cell-based
Method in brief: (§1)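 Run by the NCI Developmental Therapeutics Program (DTP) as its one-dose screen across the 60 human tumour cell line panel.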

MDA-MB-231 = experiment: Cytotoxicity against human MDA-MB-231 cells assessed as cell growth at 1 x 10^-5 M; assay type: functional, cell-based; method in brief: as §1
SK-MEL-28 = experiment: Cytotoxicity against human SK-MEL-28 cells assessed as cell growth at 1 x 10^-5 M; assay type: functional, cell-based; method in brief: as §1
OVCAR-8 = experiment: Cytotoxicity against human OVCAR8 cells assessed as cell growth at 1 x 10^-5 M; assay type: functional, cell-based; method in brief: as §1
T47D = experiment: Cytotoxicity against human T47D cells assessed as cell growth at 1 x 10^-5 M; assay type: functional, cell-based
Method in brief: (§2)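 Tested by the NCI Developmental Therapeutics Program in its one-dose screen across the 60 human tumour cell line panel.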

SK-OV-3 = experiment: Cytotoxicity against human SKOV3 cells assessed as cell growth at 1 x 10^-5 M; assay type: functional, cell-based; method in brief: as §1
UACC-257 = experiment: Cytotoxicity against human UACC257 cells assessed as cell growth at 1 x 10^-5 M; assay type: functional, cell-based; method in brief: as §2
HL-60(TB) = experiment: Cytotoxicity against human HL-60(TB) cells assessed as cell growth at 1 x 10^-5 M; assay type: functional, cell-based
Method in brief: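 Run by the NCI Developmental Therapeutics Program (DTP) within its 60 human tumour cell line one-dose screen.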

ACHN = experiment: Cytotoxicity against human ACHN cells assessed as cell growth at 1 x 10^-5 M; assay type: functional, cell-based; method in brief: as §1
786-0 = experiment: Cytotoxicity against human 786-0 cells assessed as cell growth at 1 x 10^-5 M; assay type: functional, cell-based; method in brief: as §1
CAKI-1 = experiment: Cytotoxicity against human Caki1 cells assessed as cell growth at 1 x 10^-5 M; assay type: functional, cell-based; method in brief: as §1
MCF7 = experiment: Cytotoxicity against human MCF7 cells assessed as cell growth at 1 x 10^-5 M; assay type: functional, cell-based; method in brief: as §1
HCT-15 = experiment: Cytotoxicity against human HCT15 cells assessed as cell growth at 1 x 10^-5 M; assay type: functional, cell-based; method in brief: as §1
MOLT-4 = experiment: Cytotoxicity against human MOLT4 cells assessed as cell growth at 1 x 10^-5 M; assay type: functional, cell-based; method in brief: as §1
NCI-H226 = experiment: Cytotoxicity against human NCI-H226 cells assessed as cell growth at 1 x 10^-5 M; assay type: functional, cell-based; method in brief: as §1
IGROV-1 = experiment: Cytotoxicity against human IGROV1 cells assessed as cell growth at 1 x 10^-5 M; assay type: functional, cell-based; method in brief: as §1
Escherichia coli [1] = experiment: Effect on photodynamic inactivation in Escherichia coli pUC19 DNA assessed as photo-mediated DNA cleavage at 10 to 100 uM by ethidium bromide gel-electrophoresis analysis
SNB-75 = experiment: Cytotoxicity against human SNB75 cells assessed as cell growth at 1 x 10^-5 M; assay type: functional, cell-based; method in brief: as §1
OVCAR-4 = experiment: Cytotoxicity against human OVCAR4 cells assessed as cell growth at 1 x 10^-5 M; assay type: functional, cell-based; method in brief: as §1
K562 = experiment: Cytotoxicity against human K562 cells assessed as cell growth at 1 x 10^-5 M; assay type: functional, cell-based; method in brief: as §1
SW-620 = experiment: Cytotoxicity against human SW620 cells assessed as cell growth at 1 x 10^-5 M; assay type: functional, cell-based; method in brief: as §2
RXF 393 = experiment: Cytotoxicity against human RXF393 cells assessed as cell growth at 1 x 10^-5 M; assay type: functional, cell-based; method in brief: as §1
CCRF-CEM = experiment: Cytotoxicity against human CCRF-CEM cells assessed as cell growth at 1 x 10^-5 M; assay type: functional, cell-based; method in brief: as §1
PC-3 = experiment: Cytotoxicity against human PC3 cells assessed as cell growth at 1 x 10^-5 M; assay type: functional, cell-based; method in brief: as §1
SF-295 = experiment: Cytotoxicity against human SF295 cells assessed as cell growth at 1 x 10^-5 M; assay type: functional, cell-based; method in brief: as §1
M14 = experiment: Cytotoxicity against human M14 cells assessed as cell growth at 1 x 10^-5 M; assay type: functional, cell-based; method in brief: as §1
KM12 = experiment: Cytotoxicity against human KM12 cells assessed as cell growth at 1 x 10^-5 M; assay type: functional, cell-based; method in brief: as §1
HT-29 = experiment: Cytotoxicity against human HT-29 cells assessed as cell growth at 1 x 10^-5 M; assay type: functional, cell-based; method in brief: as §1
OVCAR-3 = experiment: Cytotoxicity against human OVCAR3 cells assessed as cell growth at 1 x 10^-5 M; assay type: functional, cell-based; method in brief: as §1
UACC-62 = experiment: Cytotoxicity against human UACC62 cells assessed as cell growth at 1 x 10^-5 M; assay type: functional, cell-based; method in brief: as §2
TK-10 = experiment: Cytotoxicity against human TK10 cells assessed as cell growth at 1 x 10^-5 M; assay type: functional, cell-based; method in brief: as §2
COLO 205 = experiment: Cytotoxicity against human COLO205 cells assessed as cell growth at 1 x 10^-5 M; assay type: functional, cell-based; method in brief: as §1
HOP-92 = experiment: Cytotoxicity against human HOP92 cells assessed as cell growth at 1 x 10^-5 M; assay type: functional, cell-based; method in brief: as §1
NCI-H23 = experiment: Cytotoxicity against human NCI-H23 cells assessed as cell growth at 1 x 10^-5 M; assay type: functional, cell-based; method in brief: as §1
OVCAR-5 = experiment: Cytotoxicity against human OVCAR5 cells assessed as cell growth at 1 x 10^-5 M; assay type: functional, cell-based; method in brief: as §1
U-251 = experiment: Cytotoxicity against human U251 cells assessed as cell growth at 1 x 10^-5 M; assay type: functional, cell-based; method in brief: as §2
SNB-19 = experiment: Cytotoxicity against human SNB19 cells assessed as cell growth at 1 x 10^-5 M; assay type: functional, cell-based; method in brief: as §1
NCI-H322M = experiment: Cytotoxicity against human NCI-H322M cells assessed as cell growth at 1 x 10^-5 M; assay type: functional, cell-based; method in brief: as §1
Escherichia coli [2] = experiment: Effect on Copper-mediated Escherichia coli pUC19 DNA cleavage at 100 uM by gel-electrophoresis analysis
HCT-116 = experiment: Cytotoxicity against human HCT116 cells assessed as cell growth at 1 x 10^-5 M; assay type: functional, cell-based; method in brief: as §1
NCI-H522 = experiment: Cytotoxicity against human NCI-H522 cells assessed as cell growth at 1 x 10^-5 M; assay type: functional, cell-based; method in brief: as §1
A549 = experiment: Cytotoxicity against human A549 cells assessed as cell growth at 1 x 10^-5 M; assay type: functional, cell-based; method in brief: as §1
SK-MEL-5 = experiment: Cytotoxicity against human SK-MEL-5 cells assessed as cell growth at 1 x 10^-5 M; assay type: functional, cell-based; method in brief: as §1
A498 = experiment: Cytotoxicity against human A498 cells assessed as cell growth at 1 x 10^-5 M; assay type: functional, cell-based; method in brief: as §1
SK-MEL-2 = experiment: Cytotoxicity against human SK-MEL-2 cells assessed as cell growth at 1 x 10^-5 M; assay type: functional, cell-based; method in brief: as §1
Hs-578T = experiment: Cytotoxicity against human Hs578T cells assessed as cell growth at 1 x 10^-5 M; assay type: functional, cell-based; method in brief: as §1
Escherichia coli [3] = experiment: Effect on Copper-mediated Escherichia coli pBR322 DNA cleavage at 100 uM by gel-electrophoresis analysis
BT-549 = experiment: Cytotoxicity against human BT549 cells assessed as cell growth at 1 x 10^-5 M; assay type: functional, cell-based; method in brief: as §1
SF-539 = experiment: Cytotoxicity against human SF539 cells assessed as cell growth at 1 x 10^-5 M; assay type: functional, cell-based; method in brief: as §1
UO-31 = experiment: Cytotoxicity against human UO31 cells assessed as cell growth at 1 x 10^-5 M; assay type: functional, cell-based; method in brief: as §2
MDA-MB-435 = experiment: Cytotoxicity against human MDA-MB-435 cells assessed as cell growth at 1 x 10^-5 M; assay type: functional, cell-based; method in brief: as §1
HOP-62 = experiment: Cytotoxicity against human HOP62 cells assessed as cell growth at 1 x 10^-5 M; assay type: functional, cell-based; method in brief: as §1
SF-268 = experiment: Cytotoxicity against human SF268 cells assessed as cell growth at 1 x 10^-5 M; assay type: functional, cell-based; method in brief: as §1
MDA-MB-468 = experiment: Cytotoxicity against human MDA-MB-468 cells assessed as cell growth at 1 x 10^-5 M; assay type: functional, cell-based; method in brief: as §1
DU-145 = experiment: Cytotoxicity against human DU145 cells assessed as cell growth at 1 x 10^-5 M; assay type: functional, cell-based; method in brief: as §1
Malme-3M = experiment: Cytotoxicity against human MALME-3M cells assessed as cell growth at 1 x 10^-5 M; assay type: functional, cell-based; method in brief: as §1
NCI/ADR-RES = experiment: Cytotoxicity against human NCI-ADR-RES cells assessed as cell growth at 1 x 10^-5 M; assay type: functional, cell-based; method in brief: as §1
SN12C = experiment: Cytotoxicity against human SN12C cells assessed as cell growth at 1 x 10^-5 M; assay type: functional, cell-based; method in brief: as §1
NCI-H460 = experiment: Cytotoxicity against human NCI-H460 cells assessed as cell growth at 1 x 10^-5 M; assay type: functional, cell-based; method in brief: as §1
HCC 2998 = experiment: Cytotoxicity against human HCC2998 cells assessed as cell growth at 1 x 10^-5 M; assay type: functional, cell-based; method in brief: as §1
SR = experiment: Cytotoxicity against human SR cells assessed as cell growth at 1 x 10^-5 M; assay type: functional, cell-based; method in brief: as §1

CCCCCCCCC(=O)Nc1ccc(C[C@H]2C(=O)OC3c4cc(C)cc(O)c4C4=C(C(=O)c5c(O[C@H]6C[C@@H](O)[C@@H](O)[C@H](C)O6)cccc5C4=O)N32)cc1 (stereo partly specified)
inactive: growth inhibition (GI) (LOX IMVI) | growth inhibition (GI) (MDA-MB-231) | growth inhibition (GI) (SK-MEL-28) | growth inhibition (GI) (OVCAR-8) | growth inhibition (GI) (T47D) | growth inhibition (GI) (SK-OV-3) | growth inhibition (GI) (UACC-257) | growth inhibition (GI) (HL-60(TB)) | growth inhibition (GI) (ACHN) | growth inhibition (GI) (786-0) | growth inhibition (GI) (CAKI-1) | growth inhibition (GI) (MCF7) | growth inhibition (GI) (HCT-15) | growth inhibition (GI) (MOLT-4) | growth inhibition (GI) (NCI-H226) | growth inhibition (GI) (IGROV-1) | Activity (Escherichia coli [1]) | growth inhibition (GI) (SNB-75) | growth inhibition (GI) (OVCAR-4) | growth inhibition (GI) (K562) | growth inhibition (GI) (SW-620) | growth inhibition (GI) (RXF 393) | growth inhibition (GI) (CCRF-CEM) | growth inhibition (GI) (PC-3) | growth inhibition (GI) (SF-295) | growth inhibition (GI) (M14) | growth inhibition (GI) (KM12) | growth inhibition (GI) (HT-29) | growth inhibition (GI) (OVCAR-3) | growth inhibition (GI) (UACC-62) | growth inhibition (GI) (TK-10) | growth inhibition (GI) (COLO 205) | growth inhibition (GI) (HOP-92) | growth inhibition (GI) (NCI-H23) | growth inhibition (GI) (OVCAR-5) | growth inhibition (GI) (U-251) | growth inhibition (GI) (SNB-19) | growth inhibition (GI) (NCI-H322M) | Activity (Escherichia coli [2]) | growth inhibition (GI) (HCT-116) | growth inhibition (GI) (NCI-H522) | growth inhibition (GI) (A549) | growth inhibition (GI) (SK-MEL-5) | growth inhibition (GI) (A498) | growth inhibition (GI) (SK-MEL-2) | growth inhibition (GI) (Hs-578T) | Activity (Escherichia coli [3]) | growth inhibition (GI) (BT-549) | growth inhibition (GI) (SF-539) | growth inhibition (GI) (UO-31) | growth inhibition (GI) (MDA-MB-435) | growth inhibition (GI) (HOP-62) | growth inhibition (GI) (SF-268) | growth inhibition (GI) (MDA-MB-468) | growth inhibition (GI) (DU-145) | growth inhibition (GI) (Malme-3M) | growth inhibition (GI) (NCI/ADR-RES) | growth inhibition (GI) (SN12C) | growth inhibition (GI) (NCI-H460) | growth inhibition (GI) (HCC 2998) | growth inhibition (GI) (SR)
